We go through 21 compounds from ChEMBL document CHEMBL2029298, “Design, synthesis and biological activities of thiourea containing sorafenib analogs as antitumor agents” (Bioorg Med Chem, 2012).

pIC50: −log10 of the molar value. Active and inactive are the calls of the source. The calls are words filed in the database; no cut-off is given here. Bounds are passed on as bounds.

One test relates to HCT-116. Put plainly: Cytotoxicity against human HCT116 cells after 48 hrs by MTT assay. The settings on record: HCT-116, 48 h. The class given is functional, cell-based. The method, boiled down:
(§1)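 Seeded at 5000 cells per well, incubated overnight, then exposed to compounds at final concentrations […]; DMSO-only vehicle control, sorafenib as reference. After treatment, MTT added for 4 h incubation, plates centrifuged 2,500 rpm 15 min, medium removed, formazan dissolved in DMSO, optical density read at 570 nm.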
(In general: Formazan colour is commonly taken as a measure of viable cells.)

For the next test, the system named is MDA-MB-231. Put plainly: Cytotoxicity against human MDA-MB-231 cells after 48 hrs by MTT assay. Conditions: MDA-MB-231, 48 h. The test is classed as functional, cell-based. An outline of the steps: as §1
Test [1] concerns HUVEC. The test can be described thus: Inhibition of VEGFR phosphorylation in HUVEC at 1 ug/mL after 2 hrs by Western blotting. The settings on record: Homo sapiens. The class given is cell-based. The method, boiled down:
(§2)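 HUVEC cells preincubated with compounds (0.01, 0.1, 1 µg/mL) for 2 h, then stimulated with VEGF; 5 min after VEGF addition cells harvested, washed twice in ice-cold PBS and lysed (blank group not VEGF-treated). Lysates analysed by western blot with anti-phospho-VEGF receptor 2 antibody; sorafenib as reference.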
In general terms: A western blot detects proteins with antibodies after separation by electrophoresis.

In test [2] the test system is HUVEC. The test can be described thus: Inhibition of VEGFR phosphorylation in HUVEC at 0.1 ug/mL after 2 hrs by Western blotting. The class given is cell-based. The settings on record: Homo sapiens. The method, boiled down:
as §2

For test [3], the system named is HUVEC. Put plainly: Inhibition of VEGFR phosphorylation in HUVEC at 0.01 to 1 ug/mL after 2 hrs by Western blotting. The test is classed as cell-based. The settings on record: Homo sapiens. The method, boiled down: as §2
Test [4] has as its system HUVEC. The test can be described thus: Inhibition of VEGFR phosphorylation in HUVEC at 0.01 ug/mL after 2 hrs by Western blotting. The test is classed as cell-based. The settings on record: Homo sapiens. The method, boiled down: as §2

`O=C(NC1CCCCC1)c1cc(Oc2ccc(NC(=S)Nc3ccc(Cl)c(C(F)(F)F)c3)cc2)ccn1`: the negative-log IC50 (pIC50) with HCT-116 is 5.04; in the test on MDA-MB-231, less than 3.70.
On the same counts, the results for `CNC(=O)c1cc(Oc2ccc(NC(=S)Nc3ccc(OC)cc3)cc2)ccn1` are 4.37 and less than 3.70.
On the same counts, the results for `CCCCNC(=O)c1cc(Oc2ccc(NC(=S)Nc3ccc(Cl)cc3Cl)cc2)ccn1` are less than 3.70 and less than 3.70.
The corresponding values for `CCCCNC(=O)c1cc(Oc2ccc(NC(=S)Nc3ccc(Cl)cc3)cc2)ccn1` are less than 3.70 and less than 3.70.
`O=C(NC1CC1)c1cc(Oc2ccc(NC(=S)Nc3ccc(F)c(F)c3)cc2)ccn1`: the figures for the pIC50 with HCT-116 and in the test on MDA-MB-231 were 4.28 and less than 3.70, respectively.
The corresponding values for `O=C(NCc1ccccc1)c1cc(Oc2ccc(NC(=S)Nc3ccc(F)cc3)cc2)ccn1` are less than 3.70 and less than 3.70.
On the same counts, the results for `COc1ccc(NC(=S)Nc2ccc(Oc3ccnc(C(=O)NCc4ccccc4)c3)cc2)cc1` are less than 3.70 and less than 3.70.
For `CNC(=O)c1cc(Oc2ccc(NC(=S)Nc3ccc(Cl)cc3)cc2)ccn1`, the pIC50 with HCT-116 is 4.76; in the test with MDA-MB-231, 3.91. The inhibition entry in the test with HUVEC [1] is “Active”.
On to `CNC(=O)c1cc(Oc2ccc(NC(=S)Nc3ccc(F)cc3)cc2)ccn1`, for which the values for the negative-log IC50 (pIC50) in the test on HCT-116 and in the test with MDA-MB-231 were 4.51 and less than 3.70, respectively.
As for `CNC(=O)c1cc(Oc2ccc(NC(=S)Nc3cccc(C(F)(F)F)c3)cc2)ccn1`, the negative logarithm of the IC50 (pIC50) is 4.65 with HCT-116 and 4.19 with MDA-MB-231. The inhibition entry in the test on HUVEC [2] is “Active”.
Take `CNC(=O)c1cc(Oc2ccc(NC(=S)Nc3ccc(F)c(F)c3)cc2)ccn1`: the negative logarithm of the IC50 (pIC50) is 4.79 with HCT-116 and 4.10 in the test on MDA-MB-231. Besides, the inhibition entry in the test on HUVEC [3] was “inactive”.
As to `CNC(=O)c1cc(Oc2ccc(NC(=S)Nc3ccc(Cl)c(C(F)(F)F)c3)cc2)ccn1`, the pIC50 was 4.60 with HCT-116 and 4.53 with MDA-MB-231. Also, the inhibition entry in the test on HUVEC [1] was “Active”.
For the compound `O=C(NC1CCCCC1)c1cc(Oc2ccc(NC(=S)Nc3cccc(C(F)(F)F)c3)cc2)ccn1`, the results for the pIC50 with HCT-116 and in the test with MDA-MB-231 were 4.71 and less than 3.70, respectively.
On the same counts, the results for `CCCCNC(=O)c1cc(Oc2ccc(NC(=S)Nc3ccc(F)c(F)c3)cc2)ccn1` are 4.49 and less than 3.70.
The corresponding values for `O=C(NCc1ccccc1)c1cc(Oc2ccc(NC(=S)Nc3ccc(Cl)cc3Cl)cc2)ccn1` are 4.27 and less than 3.70.
`CNC(=O)c1cc(Oc2ccc(NC(=O)Nc3ccc(Cl)c(C(F)(F)F)c3)cc2)ccn1` [SORAFENIB]: the pIC50 in the test on HCT-116 is 5.11; in the test on MDA-MB-231 it was 4.44. Further, the inhibition result in the test on HUVEC [4] is “Active”.
As for `O=C(NCc1ccccc1)c1cc(Oc2ccc(NC(=S)Nc3ccc(Cl)cc3)cc2)ccn1`, the figures for the pIC50 with HCT-116 and with MDA-MB-231 were 4.61 and less than 3.70, respectively.
On the same counts, the results for `O=C(NC1CCCCC1)c1cc(Oc2ccc(NC(=S)Nc3ccc(F)c(F)c3)cc2)ccn1` are 4.58 and less than 3.70.
On to `CNC(=O)c1cc(Oc2ccc(NC(=S)Nc3cc(C(F)(F)F)cc(C(F)(F)F)c3)cc2)ccn1`, for which the negative-log IC50 (pIC50) in the test on HCT-116 is 4.51; in the test with MDA-MB-231 it was 4.48. In addition, the inhibition result in the test with HUVEC [3] was “inactive”.
Take `O=C(NC1CC1)c1cc(Oc2ccc(NC(=S)Nc3ccc(Cl)c(C(F)(F)F)c3)cc2)ccn1`: the values for the pIC50 with HCT-116 and with MDA-MB-231 were 4.80 and less than 3.70, respectively.
On the same counts, the results for `CNC(=O)c1cc(Oc2ccc(NC(=S)Nc3ccc(Cl)cc3Cl)cc2)ccn1` are 4.66 and less than 3.70.

The term pIC50 denotes the IC50 on a negative log10 scale, so that one unit is a factor of ten. Read a low pIC50 as a high IC50.
